16 molecules from PubChem BioAssay can be followed below.

Activity calls are given as the source filed them.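 Rule for the calls, unless noted: active = viability at or below 30% in both replicate assays; inconclusive = viability at or below 30% in just one of the two assays; inactive = the rest.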

Assay [1] can be described thus: Her2 expression decrease, cell viability multiplex – SKBR3 breast tumor cells, AlphaScreen, ATP viability, primary screen (AID 461;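 active = Her2 level under about 52% in both replicate screens, with viability over 70% of control, limit read from the data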;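 for Her2 level: lower value means less Her2 protein in the cells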;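 for viability: percent of carrier control wells set as 100% viability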). As to conditions: SKBR3 Her2 protein level, 18-24 h, measured here: SKBR3 viability, ATP luminescence, at 10 µM. (In general: Alpha assays give light when donor and acceptor beads are brought close together.)
The target of assay [2] is Receptor tyrosine-protein kinase erbB-2 (Homo sapiens) (UniProt P04626). The assay is described as above. The settings on record: 18-24 h, at 10 µM, stronger effect = lower value.
Assay [3] in a line: reduced viability of SK-BR-3 breast cancer cells – cell-based, 24 h, human, pilot screen (AID 572;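 active = viability at or below 10% of carrier control in both of two separate runs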;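 note: compound exposure lasted between 18 and 24 h rather than exactly 24 h; 100% = carrier-treated control wells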). As to conditions: SK-BR-3 viability, CellTiter-Glo luminescence, at 10 µM, stronger effect = lower value. For orientation: In ATP-based viability assays light output follows the ATP content of the culture.
A short description of assay [4]: HUVEC growth inhibition – cell-based, human, primary screen (AID 575).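 Note: 100% = median of untreated cell wells with 0.1% DMSO on each plate.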 As to conditions: HUVEC proliferation, CellTiter-Glo luminescence, 72 h; at 10 µM; stronger effect = lower value. In short, it runs like this: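 Assay system: primary human umbilical vein endothelial cells / Buffer or medium: endothelial basal medium with 2% FBS plus growth supplements / Compound dosing: one dose, 10 µM final, 0.1% DMSO / Timing: 72 h treatment at 37 °C / Signal: CTG luminescence / Benchmarks: 32 DMSO-only cell-control wells (high), 32 MePR drug-control wells (low) per plate / Plate: collagen-coated 384-well format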

Assay [5] is described as follows: H69AR cell proliferation blockers – human, duplicate replicates, primary screen (AID 580;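 active = viability at or under a set limit in both replicates, limit being median viability minus 3 SD, cut at about 48% in these data, passing the limit was not always enough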;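 note: 100% = mean luminescence of untreated wells and 0% = no signal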). The settings on record: H69AR lung tumor cells viability, ATP luminescence, 72 h; at 10 µM; stronger effect = lower value.
Assay [6] in a line: MRP1 drug-resistance reversers in H69AR cells – cell-based, doxorubicin co-treatment, pilot screen (AID 601;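 active = viability loss from added drug above about 55%, and viability with drug at most 40%, in both replicates, limit read from the data, passing the limit was not always enough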). The settings on record: CellTiter-Glo, 72 h, at 10 µM; for differential viability (reversal): stronger effect = higher value.
Assay [7] can be described thus: yeast transport mutant growth inhibition pilot in 384-well plates, post-Golgi transport modulator project (AID 636; in the data active = inhibition above about 31%). The settings on record: absorbance 615 nm, about 18 h, stronger effect = higher value.
Assay [8] in a line: growth suppression of yeast trafficking mutant, preliminary HTS, modulators of trafficking downstream of Golgi apparatus project, 1536-format plate, OD 615 nm (AID 637; in the data active = inhibition above about 30%). As to conditions: yeast transport mutant growth, absorbance 615 nm, 18 h; stronger effect = higher value.
Setting [9] is: H69AR cells + 2 uM doxorubicin, measured here: viability with 2 uM doxorubicin, stronger effect = lower value.
Setting [10] is: H69AR cells, compound alone cytotoxicity.

Chain of Receptor tyrosine-protein kinase erbB-2 (Homo sapiens) (P04626 whole entry, looked up): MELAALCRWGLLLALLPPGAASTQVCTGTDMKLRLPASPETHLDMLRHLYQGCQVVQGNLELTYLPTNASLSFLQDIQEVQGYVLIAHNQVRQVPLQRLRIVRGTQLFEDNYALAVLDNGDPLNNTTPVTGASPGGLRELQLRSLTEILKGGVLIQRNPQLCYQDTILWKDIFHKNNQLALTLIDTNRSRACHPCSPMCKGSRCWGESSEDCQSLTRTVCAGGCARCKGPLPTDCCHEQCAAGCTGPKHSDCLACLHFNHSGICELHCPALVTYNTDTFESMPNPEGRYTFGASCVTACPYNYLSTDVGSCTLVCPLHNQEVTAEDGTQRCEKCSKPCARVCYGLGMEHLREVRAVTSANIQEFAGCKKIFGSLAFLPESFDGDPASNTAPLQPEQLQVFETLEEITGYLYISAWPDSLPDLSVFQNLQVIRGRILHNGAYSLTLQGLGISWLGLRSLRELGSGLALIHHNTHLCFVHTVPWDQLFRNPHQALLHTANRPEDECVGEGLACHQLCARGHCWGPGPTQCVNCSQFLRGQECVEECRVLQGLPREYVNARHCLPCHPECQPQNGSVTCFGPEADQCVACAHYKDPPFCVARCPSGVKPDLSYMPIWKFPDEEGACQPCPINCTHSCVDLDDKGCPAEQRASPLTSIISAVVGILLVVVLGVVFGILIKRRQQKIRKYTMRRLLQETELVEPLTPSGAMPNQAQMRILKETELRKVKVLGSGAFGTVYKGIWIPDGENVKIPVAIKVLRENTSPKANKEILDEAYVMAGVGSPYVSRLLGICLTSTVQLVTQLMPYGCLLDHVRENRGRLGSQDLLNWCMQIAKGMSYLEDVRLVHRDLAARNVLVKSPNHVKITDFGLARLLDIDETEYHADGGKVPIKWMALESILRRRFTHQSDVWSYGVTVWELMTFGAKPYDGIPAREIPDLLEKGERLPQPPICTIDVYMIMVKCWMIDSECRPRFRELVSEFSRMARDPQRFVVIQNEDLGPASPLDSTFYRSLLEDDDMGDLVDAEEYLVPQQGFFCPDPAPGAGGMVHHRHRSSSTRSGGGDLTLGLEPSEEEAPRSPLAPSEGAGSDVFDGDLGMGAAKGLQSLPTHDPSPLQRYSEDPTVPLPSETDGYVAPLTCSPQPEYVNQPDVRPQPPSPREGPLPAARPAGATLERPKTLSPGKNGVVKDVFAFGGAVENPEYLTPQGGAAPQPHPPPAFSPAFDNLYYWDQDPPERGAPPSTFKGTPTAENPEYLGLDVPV

A word on the viability: it is a read-out of living cells in per cent, often relative to untreated cells. Usually inhibition stands for the change of the read-out against control, counted positive when it falls. Regarding `CCCn1nnnc1SCC(=O)c1ccc2c(c1)OCCO2`, the viability was 90% in assay [1]; 90% (inactive) in assay [3]; 110% (inactive) in assay [4]; 106% (inactive) in assay [5]; 92.8% in assay [6] (setting [9]); 106% in assay [6] (setting [10]). In assay [2], the Her2 level is 108% (inactive). Moreover, the differential viability (reversal) in assay [6] (H69AR cells + 2 uM doxorubicin) is 13.4% (inactive). Moreover, the values for the inhibition in assay [7] and in assay [8] were 2.67% (inactive) and 10.7% (inactive), respectively.

Take `CCc1nc(N)c(C#N)c(-c2ccc(OC)c(OC)c2)c1C`: the viability is 98.5% in assay [1]; 98.5% (inactive) in assay [3]; 91.4% (inactive) in assay [4]; 87.2% (inactive) in assay [5]; 78.1% in assay [6] (setting [9]); 87.2% in assay [6] (setting [10]). Besides, the Her2 level in assay [2] was 93% (inactive). Besides, the differential viability (reversal) in assay [6] (H69AR cells + 2 uM doxorubicin) is 9.15% (inactive). For the same molecule, the inhibition in assay [7] is -6.93% (inactive); in assay [8], 3.33% (inactive).

On to `COc1ccc(C(C(C(=O)c2ccco2)N2CCOCC2)N2CCOCC2)cc1` (stereo not given), for which the viability in assay [1] was 97%; in assay [3], 97% (inactive); in assay [4], 85.6% (inactive); in assay [5], 87.3% (inactive); in assay [6] (setting [9]), 91.4%; in assay [6] (setting [10]) it was 87.3%. Also, the Her2 level in assay [2] is 95% (inactive). In addition, the differential viability (reversal) in assay [6] (H69AR cells + 2 uM doxorubicin) is -4.03% (inactive). The inhibition is -6.53% (inactive) in assay [7] and -10.6% (inactive) in assay [8].

On to `Cc1cc(C)nc(N2CCCC(C(=O)Nc3ccc4c(c3)OCO4)C2)n1` (stereo not given), for which the viability in assay [1] was 93%; in assay [3], 93% (inactive); in assay [4], 96.9% (inactive); in assay [5] it was 98.5% (inactive); in assay [6] (setting [9]), 89.6%; in assay [6] (setting [10]) it was 98.5%. In addition, the Her2 level in assay [2] is 104% (inactive). In addition, the differential viability (reversal) in assay [6] (H69AR cells + 2 uM doxorubicin) is 8.88% (inactive). For the same molecule, the inhibition is -5.54% (inactive) in assay [7] and -12.3% (inactive) in assay [8].

For `O=C(Cc1cccs1)Nc1ccccc1C(=O)O`, the viability is 109% in assay [1]; 109% (inactive) in assay [3]; 87.5% (inactive) in assay [4]; 103% (inactive) in assay [5]; 97.2% in assay [6] (setting [9]); 103% in assay [6] (setting [10]). Also, the Her2 level in assay [2] was 96.5% (inactive). Also, the differential viability (reversal) in assay [6] (H69AR cells + 2 uM doxorubicin) was 5.91% (inactive). Moreover, the inhibition in assay [7] is -4.67% (inactive); in assay [8], 5.16% (inactive).

As for `CSc1nc(C)cc(Oc2ccc(=O)n(C)n2)n1`, the viability in assay [1] is 97%; in assay [3], 97% (inactive); in assay [4] it was 112% (inactive); in assay [5], 90.5% (inactive); in assay [6] (setting [9]), 78.7%; in assay [6] (setting [10]) it was 90.5%. In addition, in assay [2], the Her2 level was 89.5% (inactive). Besides, the differential viability (reversal) in assay [6] (H69AR cells + 2 uM doxorubicin) was 11.8% (inactive). Further, the inhibition in assay [7] is -3.92% (inactive); in assay [8], -3.28% (inactive).

As for `NC(=O)CSc1nnc(-c2cnccn2)n1-c1ccccc1`, the viability in assay [1] is 114%; in assay [3], 114% (inactive); in assay [4], 103% (inactive); in assay [5], 89.8% (inactive); in assay [6] (setting [9]), 82.5%; in assay [6] (setting [10]), 89.8%. Also, the Her2 level in assay [2] was 97% (inactive). For the same molecule, in assay [6] (H69AR cells + 2 uM doxorubicin), the differential viability (reversal) was 7.27% (inactive). The inhibition in assay [7] was -5.07% (inactive); in assay [8], 1.13% (inactive).

For `COc1ccc(N2CCN(C(=O)COc3ccc4ccccc4c3)CC2)cc1`, the viability was 77.5% in assay [1]; 77.5% (inactive) in assay [3]; 84.8% (inactive) in assay [4]; 108% (inactive) in assay [5]; 90.8% in assay [6] (setting [9]); 108% in assay [6] (setting [10]). The Her2 level in assay [2] is 86.5% (inactive). In assay [6] (H69AR cells + 2 uM doxorubicin), the differential viability (reversal) was 17.1% (inactive). The inhibition in assay [7] was -6.35% (inactive); in assay [8], 3.11% (inactive).

With `COC(=O)c1cccc(NC(=O)NC2CCCN2S(=O)(=O)c2ccc(Cl)cc2)c1` (stereo not given), the viability in assay [1] is 83%; in assay [3], 83% (inactive); in assay [4] it was 82.6% (inactive); in assay [5], 94.1% (inactive); in assay [6] (setting [9]), 82.7%; in assay [6] (setting [10]), 94.1%. Moreover, the Her2 level in assay [2] is 75.5% (inactive). Also, the differential viability (reversal) in assay [6] (H69AR cells + 2 uM doxorubicin) was 11.4% (inactive). Besides, the inhibition in assay [7] is -4.53% (inactive); in assay [8], -7.05% (inactive).

As to `COCCCNC(=O)CCc1nc2cccnc2n1Cc1ccc(OC)cc1`, the viability in assay [1] was 110%; in assay [3], 110% (inactive); in assay [4], 115% (inactive); in assay [5], 99.2% (inactive); in assay [6] (setting [9]), 94.3%; in assay [6] (setting [10]), 99.2%. For the same molecule, in assay [2], the Her2 level is 106% (inactive). Besides, in assay [6] (H69AR cells + 2 uM doxorubicin), the differential viability (reversal) was 4.86% (inactive). Further, the inhibition in assay [7] was -7.03% (inactive); in assay [8], 1.83% (inactive).

As to `COc1ccc(Cn2nnnc2C(c2cc3cc(C)cc(C)c3[nH]c2=O)N2CCOCC2)cc1` (stereo not given), the viability in assay [1] is 108%; in assay [3], 108% (inactive); in assay [4], 117% (inactive); in assay [5], 99.4% (inactive); in assay [6] (setting [9]) it was 87.4%; in assay [6] (setting [10]) it was 99.4%. Further, the Her2 level in assay [2] is 94.5% (inactive). In addition, in assay [6] (H69AR cells + 2 uM doxorubicin), the differential viability (reversal) was 11.9% (inactive). For the same molecule, the inhibition in assay [7] was -7.47% (inactive); in assay [8], 0.32% (inactive).

Consider `COCCNC(=O)Cn1nc(C(F)(F)F)c(Br)c1C`, for which the viability in assay [1] is 118%; in assay [3], 118% (inactive); in assay [4], 90.4% (inactive); in assay [5], 108% (inactive); in assay [6] (setting [9]), 92.5%; in assay [6] (setting [10]) it was 108%. Besides, in assay [2], the Her2 level was 104% (inactive). Further, in assay [6] (H69AR cells + 2 uM doxorubicin), the differential viability (reversal) was 15.8% (inactive). Moreover, the inhibition in assay [7] was -4.27% (inactive); in assay [8] it was -0.81% (inactive).

For `Cc1cc(NC(=O)CCC(=O)N(CCc2ccccc2)C(C(=O)NC2CCCC2)c2ccco2)no1` (stereo not given), the viability was 85.5% in assay [1]; 85.5% (inactive) in assay [3]; 79.2% (inactive) in assay [4]; 99.2% (inactive) in assay [5]; 95.1% in assay [6] (setting [9]); 99.2% in assay [6] (setting [10]). Further, the Her2 level in assay [2] was 99% (inactive). In assay [6] (H69AR cells + 2 uM doxorubicin), the differential viability (reversal) is 4.1% (inactive). The inhibition is 1.47% (inactive) in assay [7] and -2.13% (inactive) in assay [8].

For `Cc1ccc(C(=O)NC2CC3CCCC(C2)N3C(=O)NC2CCCCC2)cc1` (stereo not given), the viability in assay [1] was 92%; in assay [3], 92% (inactive); in assay [4], 111% (inactive); in assay [5] it was 98.5% (inactive); in assay [6] (setting [9]), 90.6%; in assay [6] (setting [10]) it was 98.5%. Also, the Her2 level in assay [2] was 109% (inactive). Further, the differential viability (reversal) in assay [6] (H69AR cells + 2 uM doxorubicin) is 7.93% (inactive). For the same molecule, the inhibition in assay [7] is -5.73% (inactive); in assay [8], -2.1% (inactive).

Turning to `Cc1cccc(-c2c3c(=O)n(C)c(=O)n(C)c3cn2-c2ccc(O)cc2)c1`, the viability in assay [1] was 102%; in assay [3], 102% (inactive); in assay [4], 108% (inactive); in assay [5] it was 86.6% (inactive); in assay [6] (setting [9]), 93.1%; in assay [6] (setting [10]) it was 86.6%. Also, the Her2 level in assay [2] is 80% (inactive). In addition, the differential viability (reversal) in assay [6] (H69AR cells + 2 uM doxorubicin) was -6.51% (inactive). Further, the figures for the inhibition in assay [7] and in assay [8] were -3.11% (inactive) and -2.38% (inactive), respectively.

Take `CCN(C(=O)c1cc(Cl)ccc1OC)C1CCCCC1`: the viability is 86.5% in assay [1]; 86.5% (inactive) in assay [3]; 101% (inactive) in assay [4]; 83.8% (inactive) in assay [5]; 94.4% in assay [6] (setting [9]); 83.8% in assay [6] (setting [10]). In addition, in assay [2], the Her2 level is 104% (inactive). In addition, the differential viability (reversal) in assay [6] (H69AR cells + 2 uM doxorubicin) is -10.6% (inactive). Further, the inhibition in assay [7] is -2.86% (inactive); in assay [8], -2.5% (inactive).
